Sampled rows, rich in hits. Any-hit rate of the full collection: about 2.3%.
TRPC6 inh: mouse TRPC6 channel inhibitors, primary screen, cell-based, HEK293, membrane potential dye; Short transient receptor potential channel 6 (Mus musculus), Q61143; ACh-evoked depolarization; hits give low values; B-score at 10 µM; hit rate 1.1% among 310,000; AID 2553, 2010;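 active = B-score under library mean minus 3 SD, initial fluorescence not abnormally high, positive integrated signal ratio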;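 note: B-score derived from integrated fluorescence ratio over the kinetic read; more negative B-score means stronger inhibition of depolarization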
Target sequence (Q61143 whole entry, looked up): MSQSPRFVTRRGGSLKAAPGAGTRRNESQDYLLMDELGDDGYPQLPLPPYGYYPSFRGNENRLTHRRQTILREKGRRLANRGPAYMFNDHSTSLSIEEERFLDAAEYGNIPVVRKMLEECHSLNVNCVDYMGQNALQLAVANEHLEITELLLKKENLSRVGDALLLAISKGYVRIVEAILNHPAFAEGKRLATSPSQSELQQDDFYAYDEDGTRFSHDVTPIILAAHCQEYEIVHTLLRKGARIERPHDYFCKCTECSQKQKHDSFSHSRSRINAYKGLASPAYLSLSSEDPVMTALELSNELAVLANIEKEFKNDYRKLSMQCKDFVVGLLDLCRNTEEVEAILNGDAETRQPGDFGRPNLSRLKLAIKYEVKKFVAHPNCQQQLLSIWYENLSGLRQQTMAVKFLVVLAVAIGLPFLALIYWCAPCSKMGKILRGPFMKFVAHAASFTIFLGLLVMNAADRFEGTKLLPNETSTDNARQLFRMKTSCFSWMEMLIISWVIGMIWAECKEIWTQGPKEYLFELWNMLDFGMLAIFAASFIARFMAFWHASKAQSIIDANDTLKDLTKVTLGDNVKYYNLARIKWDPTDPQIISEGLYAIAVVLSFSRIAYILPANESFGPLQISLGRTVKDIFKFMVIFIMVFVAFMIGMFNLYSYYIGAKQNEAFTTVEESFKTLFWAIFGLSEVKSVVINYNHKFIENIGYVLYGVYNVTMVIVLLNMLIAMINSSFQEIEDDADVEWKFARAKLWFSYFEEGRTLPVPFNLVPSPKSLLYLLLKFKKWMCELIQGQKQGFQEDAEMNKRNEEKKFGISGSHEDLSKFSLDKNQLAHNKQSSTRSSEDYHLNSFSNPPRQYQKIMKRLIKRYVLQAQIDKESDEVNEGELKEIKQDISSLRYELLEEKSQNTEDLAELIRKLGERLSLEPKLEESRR
TRPC4 PAM: positive allosteric modulators of TRPC4, primary screen, cell-based, mouse TRPC4beta, HEK293 mu-opioid, Fluo-4 calcium; AID 2227, 2009; hit rate 0.42% among 310,000; B-score at 10 µM; Short transient receptor potential channel 4 (Mus musculus), Q9QUQ5; DAMGO EC20, Fluo-4 Ca2+ flux; hits give high values;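 active = B-score of calcium response area above 5 SD of library B-scores, with initial fluorescence ratio within 5 SD of library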;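 note: B-score of integrated fluorescence ratio over time as area under calcium response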
TRPC4 block: inhibitors of mouse TRPC4 channel, primary screen, Fluo4 calcium, HEK293 TRPC4beta/mu-opioid cells; hit rate 0.39% among 300,000; B-score at 10 µM; Short transient receptor potential channel 4 (Mus musculus), Q9QUQ5; DAMGO-evoked Fluo4 calcium flux; hits give low values;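 active = B-score over 3 SD under the library average, no early fluorescence shift, positive overall ratio signal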
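Assay system: HEK293 cells with stable TRPC4beta plus mu-opioid receptor expression. Dosing: single dose. Measured by: Fluo4 Ca2+ flux fluorescence. Also added: DAMGO in two steps, submaximal then maximal. Read-out: B score from integrated Fluo4 fluorescence ratio.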
TRPC4 act: activators of mouse TRPC4 channel, primary screen, Fluo4 calcium, HEK293 TRPC4beta/mu-opioid cells; Short transient receptor potential channel 4 (Mus musculus), Q9QUQ5; Fluo4 calcium fluorescence; hits give high values; B-score at 10 µM; hit rate 0.49% among 310,000; AID 2237, 2010;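 active = B-score above 5 SD of library B-scores, and initial fluorescence ratio not above library mean plus 5 SD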;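 note: positive B-score marks a calcium rise read as TRPC4 activation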
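Assay system: HEK293 stable line with TRPC4beta plus mu-opioid receptor. Times: dye 45 min RT, read 110 s. Measured by: kinetic Fluo4 calcium fluorescence. Measure: B score of integrated ratio. Controls: assay buffer as low control, maximal DAMGO as high control.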
TRPC6 act: mouse TRPC6 channel activators, primary screen, cell-based, HEK293, membrane potential dye. HEK293-TRPC6 membrane potential dye fluorescence; hits give high values. Short transient receptor potential channel 6 (Mus musculus), Q61143. hit rate 0.13% among 310,000. B-score at 10 µM;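 active = B-score of the integrated fluorescence ratio above library mean plus 3 SD, and starting fluorescence ratio within library mean plus 5 SD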;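 note: higher score means more depolarization so channel activation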
TRPC4 spec 2: second check of whether TRPC6 inhibitors also affect mouse TRPC4; shares compounds with TRPC6 inh; HEK293 TRPC4/MOR, membrane potential dye fluorescence; channel activated by saturating DAMGO dose; inhibition, % at 10 µM; hit rate 42% among 920; AID 2776;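 active = compounds whose fluorescence signal differed from control wells by over 3 SD, either direction, in both duplicate plates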
TRPC4 spec: mouse TRPC4 modulation by TRPC6 hits, confirmation, selectivity assay for TRPC6 inhibitor project, cell-based, HEK293 TRPC4/mu-opioid, membrane potential dye; shares compounds with TRPC6 inh; membrane potential fluorescence; activity change, negative = inhibition, % at 10 µM; hit rate 61% among 920;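 active = rise or fall in signal beyond 3 SD of buffer-only wells in both replicate plates, either sign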;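 note: integrated kinetic ratio of fluorescence range over baseline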
HEK293 MPD ctr 2-1: nonspecific membrane potential effects, parental HEK293, confirmation, counter-screen for TRPC6 inhibitor project, cell-based, second counter screen; shares compounds with TRPC6 inh; parental HEK293 membrane potential dye fluorescence; maximal acetylcholine challenge after compound addition; signal change vs control, % at 10 µM; hit rate 31% among 920; AID 2779, 2010;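 active = membrane potential signal moving either way by over 3 SD of the maximum-effect control, in both duplicate plates, meaning non-specific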
HEK293 MPD ctr-1: membrane potential modulation in parental HEK293, confirmation, counter-screen for TRPC6 inhibitor project, cell-based; membrane potential signal change, % at 10 µM; hit rate 60% among 920; shares compounds with TRPC6 inh; parental HEK293 membrane potential dye fluorescence;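 active = membrane potential signal shifting up or down by more than 3 SD of buffer-only wells, on both duplicate plates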
HEK293 MPD ctr-2: parental HEK293 membrane potential modulation, confirmation, counter-screen for TRPC6 modulator project, cell-based; shares compounds with TRPC6 inh; membrane potential dye fluorescence; membrane potential signal change, % at 10 µM; hit rate 51% among 2,400; AID 488924, 2010;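 active = membrane potential signal moves up or down beyond 5 SD from buffer-only wells, on both duplicate plates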
HEK293 MPD ctr 2-2: second check of TRPC6 modulator effects in parental HEK293 cells | shares compounds with TRPC6 inh | membrane potential dye fluorescence; after compound, maximal acetylcholine stimulation | inhibition, % at 10 µM | hit rate 14% among 2,400 | AID 488926;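 active = membrane potential signal drops by more than 5 SD from the mean control signal, in both duplicate plates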;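 note: plate controls were acetylcholine ECmax control wells for no effect and buffer only wells for full effect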
TRPC4/MOR mod: TRPC4 modulation by TRPC6 hit compounds, confirmation, selectivity assay for TRPC6 modulator project, cell-based, HEK293 TRPC4/mu-opioid, membrane potential dye, mouse. shares compounds with TRPC6 inh. membrane potential fluorescence. percent change from control (negative = decrease, positive = increase), % at 10 µM. hit rate 69% among 2,400. AID 488927, 2010;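 active = membrane potential signal moved up or down beyond 5 SD of buffer control wells, in both duplicate plates, actives on both sides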;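 note: plate controls were assay buffer wells for no effect and DAMGO maximal-effect wells for full effect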
TRPC4 ctr inh 2: second check of whether TRPC6 modulators also affect mouse TRPC4 | shares compounds with TRPC6 inh | HEK293 TRPC4/mu-opioid, membrane potential dye fluorescence; stimulated with maximal-effect DAMGO | inhibition, % at 10 µM | hit rate 55% among 2,400 | AID 488928;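 active = drop in membrane potential signal beyond 5 SD of the control wells in both duplicate plates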;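 note: TRPC4 counter screen for TRPC6 hits run under conditions tuned for TRPC6 not TRPC4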
TRPC6 block conf: mouse TRPC6 channel inhibitors, confirmation, HEK293 cells, membrane potential dye, duplicate; shares compounds with TRPC6 inh; ACh-evoked depolarization; inhibition, % at 10 µM; hit rate 43% among 3,300; AID 488960, 2010;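 active = fluorescence ratio falls more than 5 SD below the full-stimulation control mean, in both duplicate runs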;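 note: integrated fluorescence ratio of peak minus minimum over baseline after agonist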
TRPC6 act confirm: mouse TRPC6 channel activators, confirmation, HEK293 cells, membrane potential dye, duplicate; shares compounds with TRPC6 inh; HEK293-TRPC6 membrane potential dye fluorescence, FDSS; activation, % at 10 µM; hit rate 11% among 2,800; AID 488961, 2010;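 active = ratio signal rise beyond 5 SD above unstimulated control wells' mean, seen in both duplicate runs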;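 note: plate controls were buffer EC0 wells for no effect and acetylcholine ECmax response for full effect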
* = called active by the depositor; i = inactive; · = no result given.

SMILES | TRPC6 inh | TRPC4 PAM | TRPC4 block | TRPC4 act | TRPC6 act | HEK293 MPD ctr-2 | HEK293 MPD ctr 2-2 | TRPC4/MOR mod | TRPC4 ctr inh 2 | TRPC6 block conf | TRPC6 act confirm | others
O=C(c1ccc(F)cc1)N1CCN(c2cc(N3CCCCC3)c(F)cc2[N+](=O)[O-])CC1 | -10* | i | · | i | i | · | · | · | · | i | i | TRPC4 spec 2=i;TRPC4 spec=i;HEK293 MPD ctr 2-1=i;HEK293 MPD ctr-1=i
COC(=O)CCC(=O)N1CCCC(N2CCN(c3ccc(OC)cc3)CC2)C1 (stereo not drawn) | i | i | i | i | i | · | · | · | · | · | ·
CCN(CC)CCSc1nc2ccccc2c(=S)n1-c1ccccc1 | -7.3* | i | i | i | i | · | · | · | · | i | i | TRPC4 spec 2=33%*;TRPC4 spec=3.5%*;HEK293 MPD ctr 2-1=238%*;HEK293 MPD ctr-1=7.1%*
CC(C)c1c(O)nc(SCC(=O)N2CCOCC2)[nH]c1=O | i | i | i | i | i | · | · | · | · | · | ·
Cc1n[nH]c(=O)c2c(NC(=O)CSc3nc4ccccc4c(=O)n3CCCOC(C)C)oc(C)c12 | i | i | i | i | i | · | · | · | · | · | ·
O=[N+]([O-])c1ccc2nc(SCc3cn4cc(Cl)ccc4n3)[nH]c2c1 | -5.4* | i | i | i | i | i | i | i | i | i | i
NC(=O)CSc1nnc(-c2cccc(S(=O)(=O)N3CCOCC3)c2)n1C1CCCCCC1 | i | i | i | i | i | · | · | · | · | · | ·
Cc1cccn2c(=O)c3cc(C#N)c(=N)n(CCN4CCOCC4)c3nc12 | -5.6* | i | i | i | i | -150%* | i | -24%* | i | 48%* | i
CCCN1C2CCCC1CC(NC(=O)Nc1cccc(C(C)=O)c1)C2 (stereo not drawn) | -6.1* | i | i | i | i | i | i | i | i | i | ·
CCCn1c(=N)n(CC(=O)c2ccc([N+](=O)[O-])cc2)c2ccccc21 | i | i | i | i | i | · | · | · | · | · | ·
O=C/C=C/c1c(-c2ccccc2)cc2oc3ccccc3cc1-2 | -9.3* | i | i | i | i | · | · | · | · | i | i | TRPC4 spec 2=i;TRPC4 spec=i;HEK293 MPD ctr 2-1=i;HEK293 MPD ctr-1=i
CC(C)c1cc(-c2n[nH]c(=S)n2Cc2ccccc2)cs1 | -16* | i | i | i | i | i | i | 8.5%* | i | i | i
COC(=O)[C@@]12CCCN1[C@H](c1ccc(-c3ccc(OC)cc3)cc1)[C@@H]1C(=O)N(C)C(=O)[C@@H]12 | i | 24* | i | i | i | · | · | · | · | · | ·
Clc1ccc(-c2c[n+]3c(n2-c2ccccc2)SCC3)cc1 | i | i | i | i | i | · | · | · | · | · | ·
COc1ccc(C)cc1S(=O)(=O)N(C)CC(=O)N1CCN(c2ccccc2)CC1 | i | i | i | i | i | · | · | · | · | · | ·
COc1ccc(-c2nc3n(c2C)Cc2ccccc2-3)cc1 | -6.2* | i | i | i | i | -70%* | i | -14%* | 52%* | i | i
O=C(CC1C(=O)NCCN1Cc1ccccc1)NCCC1=CCCCC1 (stereo not drawn) | i | i | i | i | i | · | · | · | · | · | ·
O=C(c1cc(-c2cccs2)nn1-c1ccccc1)N1CCN(S(=O)(=O)c2ccccc2)CC1 | i | i | i | i | i | · | · | · | · | · | ·
CC1Cc2ccccc2N1C(=O)CN1CCCCC1 (stereo not drawn) | i | i | i | i | i | · | · | · | · | · | ·
CCN(CC)CCN(C(=O)C1=COCCO1)c1nc2cc(C)cc(C)c2s1 | -6.7* | i | i | i | i | · | · | · | · | i | i | TRPC4 spec 2=44%*;TRPC4 spec=i;HEK293 MPD ctr 2-1=i;HEK293 MPD ctr-1=0.6%*
O=C(COc1coc(CN2CCN(c3ccccc3F)CC2)cc1=O)NCC1CCCO1 (stereo not drawn) | i | i | i | i | i | · | · | · | · | · | ·
CCOC(=O)C1CCC(CNCc2ccc(Cl)cc2)CC1 (stereo not drawn) | i | i | i | i | i | · | · | · | · | · | ·
Cc1ccc2ccc3cccnc3c2n1 | -5.8* | i | i | i | i | -248%* | i | -36%* | i | 44%* | i

From PubChem
